Measured values from ChEMBL document CHEMBL2321654, “Design, modification and 3D QSAR studies of novel naphthalin-containing pyrazoline derivatives with/without thiourea skeleton as anticancer agents” (Bioorg Med Chem, 2013).
Active and inactive are the calls of the source. The calls are words filed in the database; no cut-off is given here.

Assays:
[1] = tested on: A549; assay: Antiproliferative activity against human A549 cells after 24 hrs by MTT assay; assay type: functional; details: A549, 24 h
Method in brief: (§1)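 MCF-7 and A549 cells grown in DMEM/10% FBS, 5% CO2, 37 °C; seeded at 1000 cells/well and left 24 h to reattach. Compound stocks 20 mM in DMSO, diluted in medium; 3-fold serial dilutions gave final […]. Exposure 24 h at 37 °C, then MTT read-out at 590 nm. GI50 calculated from absorbance.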

[2] = target: Receptor tyrosine-protein kinase erbB-2 (Homo sapiens, UniProt P04626); assay: Inhibition of human recombinant HER-2 cytoplasmic domain (676 to 1245) autophosphorylation after 1 hr
Method in brief: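 His6-tagged HER-2 expressed in Sf-9 cells (3-day infection), purified by Ni-NTA at 4 °C. Enzyme (12.5 ng) preincubated with compound 10 min at room temperature, then 0.1 mM ATP-50 mM MgCl2 with MnCl2, Na3VO4 and DTT buffer added for 1 h. Autophosphorylation read by europium anti-phosphotyrosine DELFIA time-resolved fluorescence (ex 340/em 615 nm). Controls with and without ATP-MgCl2; triplicate.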

[3] = target: T1, Epidermal growth factor receptor (Homo sapiens, UniProt P00533); assay: Inhibition of recombinant EGFR cytoplasmic domain (645 to 1186) (unknown origin) autophosphorylation after 1 hr
[4] = tested on: MCF7; assay: Antiproliferative activity against human MCF7 cells after 24 hrs by MTT assay; assay type: functional; details: MCF7, 24 h; method in brief: as §1
[5] = target: Focal adhesion kinase 1 (Homo sapiens, UniProt Q05397); assay: Inhibition of human-recombinant full-length FAK after 4 hrs by kinase-Glo-luminescence assay
Method in brief: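 Full-length recombinant human FAK incubated with ATP and substrate in kinase buffer, with or without compound, for 4 h at room temperature. Final drug concentrations 100, 30, 10 and 3 µg/mL. Remaining ATP measured by Kinase-Glo luminescence.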

[6] = target: Vascular endothelial growth factor receptor 2 (Homo sapiens, UniProt P35968); assay: Inhibition of VEGFR-2 (unknown origin) using gastrin as substrate after 1 hr by fluorescence assay
Method in brief: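 Phosphorylated or nonphosphorylated VEGFR-2 kinase domain, 5 nM, incubated with compound (10-point titration, 4 to 0.1 µM) and 1 µM gastrin substrate in Tris-HCl pH 7.5 with MgCl2, NaCl, EGTA, DTT, orthovanadate and BSA, 30 min at 25 °C. ATP then added to 11.8 µM final for 60 min at room temperature. Eu-anti-phosphotyrosine time-resolved fluorescence read at 665 nm; triplicate.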

[7] = target: T1, Epidermal growth factor receptor; details: A549, 0.02 to 0.32 uM
[8] = target: T1, Epidermal growth factor receptor; details: A549, 0.02 to 0.32 uM; remark: listed apart in the source
[9] = target: Receptor tyrosine-protein kinase erbB-3 (Homo sapiens, UniProt P21860); assay: Inhibition of human recombinant HER-3 cytoplasmic domain (665 to 1339) autophosphorylation after 1 hr
Method in brief: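 HER-3 cytoplasmic domain (aa 665–1339) from 1.8 Kb human cDNA. Assayed by the same DELFIA autophosphorylation procedure as EGFR/HER-2: compound preincubated with enzyme, ATP-MgCl2 for 1 h, europium anti-phosphotyrosine time-resolved fluorescence read-out.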

Chain of Receptor tyrosine-protein kinase erbB-3 (P21860 whole entry, the tested form may be a part): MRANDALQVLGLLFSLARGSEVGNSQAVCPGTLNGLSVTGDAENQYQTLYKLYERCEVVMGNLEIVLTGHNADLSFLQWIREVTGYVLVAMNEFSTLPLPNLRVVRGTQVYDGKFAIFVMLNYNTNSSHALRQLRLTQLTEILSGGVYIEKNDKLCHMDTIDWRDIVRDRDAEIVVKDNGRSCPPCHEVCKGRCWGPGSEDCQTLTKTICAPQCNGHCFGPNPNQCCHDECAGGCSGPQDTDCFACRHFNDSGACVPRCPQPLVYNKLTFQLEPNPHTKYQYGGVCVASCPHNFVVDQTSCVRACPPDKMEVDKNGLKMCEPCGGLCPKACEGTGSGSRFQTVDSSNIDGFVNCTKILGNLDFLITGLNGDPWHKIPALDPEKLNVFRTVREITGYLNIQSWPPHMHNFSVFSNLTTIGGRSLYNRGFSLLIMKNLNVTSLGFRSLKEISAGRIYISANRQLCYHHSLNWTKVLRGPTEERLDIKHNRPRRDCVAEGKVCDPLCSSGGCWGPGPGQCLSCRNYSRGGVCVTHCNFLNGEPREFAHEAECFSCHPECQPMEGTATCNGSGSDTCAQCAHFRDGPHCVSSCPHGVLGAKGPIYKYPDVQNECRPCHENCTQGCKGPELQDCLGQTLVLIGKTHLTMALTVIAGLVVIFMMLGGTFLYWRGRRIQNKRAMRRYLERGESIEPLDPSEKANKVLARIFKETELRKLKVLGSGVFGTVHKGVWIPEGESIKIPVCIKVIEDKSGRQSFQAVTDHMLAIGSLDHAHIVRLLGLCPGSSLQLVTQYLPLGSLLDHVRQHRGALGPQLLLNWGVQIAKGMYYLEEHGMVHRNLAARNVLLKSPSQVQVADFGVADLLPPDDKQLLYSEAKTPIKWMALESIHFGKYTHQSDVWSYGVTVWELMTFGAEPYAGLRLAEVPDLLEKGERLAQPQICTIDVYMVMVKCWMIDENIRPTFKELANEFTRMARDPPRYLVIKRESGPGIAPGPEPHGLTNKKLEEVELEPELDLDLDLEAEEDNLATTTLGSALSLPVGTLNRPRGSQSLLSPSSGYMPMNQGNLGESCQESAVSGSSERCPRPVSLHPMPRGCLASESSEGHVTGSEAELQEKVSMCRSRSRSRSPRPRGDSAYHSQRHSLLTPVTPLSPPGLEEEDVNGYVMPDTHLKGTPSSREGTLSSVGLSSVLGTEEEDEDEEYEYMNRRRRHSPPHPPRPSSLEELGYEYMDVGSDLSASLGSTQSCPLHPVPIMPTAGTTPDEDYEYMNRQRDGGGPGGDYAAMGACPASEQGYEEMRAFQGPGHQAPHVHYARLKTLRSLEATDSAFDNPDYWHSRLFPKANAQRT
T1 sequence (P00533 whole entry, the tested form may be a part): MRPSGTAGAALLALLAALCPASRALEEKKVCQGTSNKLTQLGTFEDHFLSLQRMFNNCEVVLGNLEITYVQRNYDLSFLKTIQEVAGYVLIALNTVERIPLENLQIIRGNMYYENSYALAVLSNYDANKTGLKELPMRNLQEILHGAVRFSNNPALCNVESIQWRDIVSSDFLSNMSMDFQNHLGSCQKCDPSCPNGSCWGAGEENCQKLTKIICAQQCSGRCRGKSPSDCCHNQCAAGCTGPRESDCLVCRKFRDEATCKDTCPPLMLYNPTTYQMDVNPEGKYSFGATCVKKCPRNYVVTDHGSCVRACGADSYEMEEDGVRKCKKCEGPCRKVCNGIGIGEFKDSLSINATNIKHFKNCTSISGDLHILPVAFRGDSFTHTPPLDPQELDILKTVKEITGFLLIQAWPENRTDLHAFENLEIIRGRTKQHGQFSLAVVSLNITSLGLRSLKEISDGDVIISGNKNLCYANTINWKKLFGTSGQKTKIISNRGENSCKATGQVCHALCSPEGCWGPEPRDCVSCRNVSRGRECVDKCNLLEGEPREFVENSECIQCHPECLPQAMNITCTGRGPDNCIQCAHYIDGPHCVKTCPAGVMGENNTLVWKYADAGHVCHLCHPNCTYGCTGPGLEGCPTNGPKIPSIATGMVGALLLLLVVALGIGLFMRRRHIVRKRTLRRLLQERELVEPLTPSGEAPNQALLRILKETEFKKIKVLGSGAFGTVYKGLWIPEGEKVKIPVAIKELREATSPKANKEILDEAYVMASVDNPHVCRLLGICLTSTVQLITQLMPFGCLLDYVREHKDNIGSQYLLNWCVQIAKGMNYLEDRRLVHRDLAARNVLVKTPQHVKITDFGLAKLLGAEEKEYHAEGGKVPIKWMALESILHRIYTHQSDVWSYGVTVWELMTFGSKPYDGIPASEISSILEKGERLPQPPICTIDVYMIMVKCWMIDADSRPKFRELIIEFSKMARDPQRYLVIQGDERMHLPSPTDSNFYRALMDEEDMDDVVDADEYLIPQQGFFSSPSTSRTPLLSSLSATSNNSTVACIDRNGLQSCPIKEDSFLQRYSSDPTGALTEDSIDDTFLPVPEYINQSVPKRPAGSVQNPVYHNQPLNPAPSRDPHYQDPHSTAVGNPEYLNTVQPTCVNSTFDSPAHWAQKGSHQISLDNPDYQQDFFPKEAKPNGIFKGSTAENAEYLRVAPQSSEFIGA
Chain of Vascular endothelial growth factor receptor 2 (P35968 whole entry, the tested form may be a part): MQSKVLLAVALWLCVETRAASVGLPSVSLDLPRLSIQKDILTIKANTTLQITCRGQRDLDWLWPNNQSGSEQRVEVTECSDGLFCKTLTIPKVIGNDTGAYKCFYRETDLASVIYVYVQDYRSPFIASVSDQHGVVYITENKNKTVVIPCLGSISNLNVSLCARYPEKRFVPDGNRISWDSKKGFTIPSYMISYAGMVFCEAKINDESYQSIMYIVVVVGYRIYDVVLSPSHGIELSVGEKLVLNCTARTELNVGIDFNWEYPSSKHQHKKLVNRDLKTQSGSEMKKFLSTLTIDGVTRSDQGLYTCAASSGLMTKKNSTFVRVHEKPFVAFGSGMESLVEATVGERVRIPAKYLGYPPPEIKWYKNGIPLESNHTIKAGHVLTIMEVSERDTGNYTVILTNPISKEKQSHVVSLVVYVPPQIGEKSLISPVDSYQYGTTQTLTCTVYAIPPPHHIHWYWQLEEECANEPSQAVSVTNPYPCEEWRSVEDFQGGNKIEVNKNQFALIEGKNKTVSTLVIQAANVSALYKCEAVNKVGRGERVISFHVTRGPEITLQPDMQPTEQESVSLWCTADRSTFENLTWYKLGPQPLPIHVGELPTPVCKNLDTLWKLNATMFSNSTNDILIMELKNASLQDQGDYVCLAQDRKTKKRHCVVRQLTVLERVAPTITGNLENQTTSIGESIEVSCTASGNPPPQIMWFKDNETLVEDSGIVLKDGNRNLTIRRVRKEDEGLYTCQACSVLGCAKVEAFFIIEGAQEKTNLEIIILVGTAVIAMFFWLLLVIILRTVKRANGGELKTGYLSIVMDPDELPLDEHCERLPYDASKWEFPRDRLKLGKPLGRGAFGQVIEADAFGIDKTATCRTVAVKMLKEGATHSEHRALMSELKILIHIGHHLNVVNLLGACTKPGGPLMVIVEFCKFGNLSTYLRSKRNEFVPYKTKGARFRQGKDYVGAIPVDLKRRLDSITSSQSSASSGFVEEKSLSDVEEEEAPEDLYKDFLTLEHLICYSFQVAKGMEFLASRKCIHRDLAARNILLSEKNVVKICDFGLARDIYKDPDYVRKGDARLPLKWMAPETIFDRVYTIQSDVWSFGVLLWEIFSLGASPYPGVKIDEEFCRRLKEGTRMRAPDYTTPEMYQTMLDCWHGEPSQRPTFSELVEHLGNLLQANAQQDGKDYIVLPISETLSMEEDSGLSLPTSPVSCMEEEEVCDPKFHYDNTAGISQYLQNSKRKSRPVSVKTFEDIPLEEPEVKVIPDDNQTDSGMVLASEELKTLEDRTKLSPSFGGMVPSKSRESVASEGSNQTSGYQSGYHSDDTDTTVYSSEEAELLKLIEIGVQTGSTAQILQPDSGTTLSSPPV
Chain of Focal adhesion kinase 1 (Q05397 whole entry): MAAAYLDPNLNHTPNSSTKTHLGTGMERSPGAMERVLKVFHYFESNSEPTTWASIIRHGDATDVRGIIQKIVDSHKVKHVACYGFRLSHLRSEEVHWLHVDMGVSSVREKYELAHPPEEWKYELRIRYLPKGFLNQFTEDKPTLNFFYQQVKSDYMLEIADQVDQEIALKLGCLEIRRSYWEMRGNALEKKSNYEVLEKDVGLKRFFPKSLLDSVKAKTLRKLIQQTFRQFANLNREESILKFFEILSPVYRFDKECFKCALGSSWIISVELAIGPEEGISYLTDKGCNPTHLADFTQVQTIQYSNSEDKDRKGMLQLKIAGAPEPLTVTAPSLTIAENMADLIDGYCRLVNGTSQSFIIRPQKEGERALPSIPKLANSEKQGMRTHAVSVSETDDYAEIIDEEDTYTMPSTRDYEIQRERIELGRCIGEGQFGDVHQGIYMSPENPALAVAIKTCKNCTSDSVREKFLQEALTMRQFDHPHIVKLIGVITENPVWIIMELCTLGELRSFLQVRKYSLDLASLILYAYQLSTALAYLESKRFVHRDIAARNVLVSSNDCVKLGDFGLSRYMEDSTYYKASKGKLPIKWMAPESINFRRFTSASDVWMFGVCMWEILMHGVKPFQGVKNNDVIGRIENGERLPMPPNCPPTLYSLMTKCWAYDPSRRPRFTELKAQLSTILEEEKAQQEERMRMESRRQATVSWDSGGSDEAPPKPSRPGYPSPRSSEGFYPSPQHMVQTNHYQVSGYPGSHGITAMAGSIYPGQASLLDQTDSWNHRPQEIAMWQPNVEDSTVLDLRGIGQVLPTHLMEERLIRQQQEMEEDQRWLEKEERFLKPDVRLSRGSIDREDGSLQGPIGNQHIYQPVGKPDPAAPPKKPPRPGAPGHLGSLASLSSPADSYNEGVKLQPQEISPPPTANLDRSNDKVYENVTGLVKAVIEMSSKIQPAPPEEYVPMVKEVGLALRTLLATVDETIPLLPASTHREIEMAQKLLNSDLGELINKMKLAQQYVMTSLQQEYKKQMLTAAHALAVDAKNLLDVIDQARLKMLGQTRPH

Row | SMILES | GI50 [1] [µM] | IC50 [2] [µM] | IC50 [3] [µM] | GI50 [4] [µM] | IC50 [5] [µM] | IC50 [6] [µM] | inhibition [7] | inhibition [8] | IC50 [9] [µM]
1 | Brc1ccc(C2=NN(c3ccccc3)C(c3cccc4ccccc34)C2)cc1 (configuration not stated) | 0.25 | 2.32 | 0.49 | 1.03 | – | – | – | – | –
2 | c1ccc(C2=NN(c3ccccc3)C(c3cccc4ccccc34)C2)cc1 (configuration not stated) | 1.98 | 3.83 | 2.52 | 3.29 | – | – | – | – | –
3 | Clc1ccc(C2=NN(c3ccccc3)C(c3ccc4ccccc4c3)C2)cc1Cl (configuration not stated) | 0.11 | 1.02 | 0.05 | 0.39 | 6.2 | 1.83 | Active | Active | 35.9
4 | Clc1ccc(C2=NN(c3ccccc3)C(c3ccc4ccccc4c3)C2)cc1 (configuration not stated) | 0.16 | 1.46 | 0.11 | 0.53 | – | – | – | – | –
5 | Clc1ccc(C2=NN(c3ccccc3)C(c3cccc4ccccc34)C2)cc1Cl (configuration not stated) | 0.2 | 1.98 | 0.14 | 0.81 | – | – | – | – | –
6 | c1ccc(C2=NN(c3ccccc3)C(c3ccc4ccccc4c3)C2)cc1 (configuration not stated) | 0.22 | 1.89 | 0.24 | 0.73 | – | – | – | – | –
7 | NC(=S)N1N=C(c2ccc(Cl)c(Cl)c2)CC1c1ccc2ccccc2c1 (configuration not stated) | 0.31 | 0.88 | 0.66 | 0.35 | 9.9 | 3.2 | – | – | 51.7
8 | COc1ccc(C2=NN(c3ccccc3)C(c3cccc4ccccc34)C2)cc1 (configuration not stated) | 0.16 | 3.01 | 0.1 | 1.71 | 10.3 | 3.4 | – | – | 40.2
9 | NC(=S)N1N=C(c2ccc(Cl)c(Cl)c2)CC1c1ccc(O)cc1 (configuration not stated) | 33.5 | 6.58 | – | 27.6 | – | – | – | – | –
10 | NC(=S)N1N=C(c2ccccc2)CC1c1cccc2ccccc12 (configuration not stated) | 1.44 | 7.24 | 2.23 | 44.5 | – | – | – | – | –
11 | Brc1ccc(C2=NN(c3ccccc3)C(c3ccc4ccccc4c3)C2)cc1 (configuration not stated) | 0.36 | 1.28 | 0.71 | 0.48 | – | – | – | – | –
12 | NC(=S)N1N=C(c2ccccc2)CC1c1ccc2ccccc2c1 (configuration not stated) | 3.21 | 5.69 | 3.01 | 13.8 | – | – | – | – | –
13 | NC(=S)N1N=C(c2ccc(Cl)c(Cl)c2)CC1c1cccc2ccccc12 (configuration not stated) | 0.18 | 6.84 | 0.21 | 33.1 | – | – | – | – | –
14 | NC(=S)N1N=C(c2ccc(F)cc2)CC1c1cccc2ccccc12 (configuration not stated) | > 50 | 10.6 | 8.25 | > 50 | – | – | – | – | –
15 | NC(=S)N1N=C(c2ccc(Cl)cc2)CC1c1cccc2ccccc12 (configuration not stated) | 0.38 | 5.46 | – | 11.2 | – | – | – | – | –
16 | COc1ccc(C2CC(c3ccc(C)c(C)c3)=NN2C(N)=S)cc1 (configuration not stated) | 0.34 | 2.77 | – | 3.79 | – | – | – | – | –

Row | SMILES | GI50 [1] [µM] | IC50 [2] [µM] | IC50 [3] [µM] | GI50 [4] [µM] | IC50 [5] [µM] | IC50 [6] [µM] | inhibition [7] | inhibition [8] | IC50 [9] [µM]
17 | Cc1ccc(C2=NN(C(N)=S)C(c3cccc4ccccc34)C2)cc1 (configuration not stated) | 1.21 | 6.68 | 2.06 | 29.1 | – | – | – | – | –
18 | C#Cc1cccc(Nc2ncnc3cc(OCCOC)c(OCCOC)cc23)c1 [ERLOTINIB] | 0.03 | – | – | 0.08 | – | – | – | – | –
19 | Clc1ccc(C2=NN(c3ccccc3)C(c3cccc4ccccc34)C2)cc1 (configuration not stated) | 0.33 | 3.07 | 0.68 | 1.82 | – | – | – | – | –
20 | COc1ccc(C2=NN(C(N)=S)C(c3cccc4ccccc34)C2)cc1 (configuration not stated) | 0.17 | 4.18 | 0.16 | 4.18 | 13.6 | 4.1 | – | – | 55.6
21 | NC(=S)N1N=C(c2ccc(Br)cc2)CC1c1cccc2ccccc12 (configuration not stated) | 49.1 | 9.15 | 5.68 | > 50 | – | – | – | – | –
22 | Cc1ccc(C2=NN(c3ccccc3)C(c3cccc4ccccc34)C2)cc1 (configuration not stated) | 0.19 | 1.91 | 0.2 | 0.74 | – | – | – | – | –
23 | NC(=S)N1N=C(c2ccc(F)cc2)CC1c1ccc2ccccc2c1 (configuration not stated) | 4.18 | 1.75 | 3.28 | 0.88 | – | – | – | – | –
24 | Cc1ccc(C2=NN(C(N)=S)C(c3ccc4ccccc4c3)C2)cc1 (configuration not stated) | 0.27 | 1.04 | 0.52 | 0.39 | 28.7 | 2.1 | – | – | 63.2
25 | COc1ccc(C2=NN(c3ccccc3)C(c3ccc4ccccc4c3)C2)cc1 (configuration not stated) | 0.16 | 1.45 | – | 0.55 | – | – | – | – | –
26 | COc1ccc(C2=NN(C(N)=S)C(c3ccc4ccccc4c3)C2)cc1 (configuration not stated) | 0.46 | 3.28 | 1.04 | 2.12 | – | – | – | – | –
27 | NC(=S)N1N=C(c2ccc(Br)cc2)CC1c1ccc2ccccc2c1 (configuration not stated) | 0.23 | 1.21 | 0.35 | 0.44 | – | – | – | – | –
28 | Fc1ccc(C2=NN(c3ccccc3)C(c3ccc4ccccc4c3)C2)cc1 (configuration not stated) | 0.23 | 2.01 | 0.3 | 0.85 | – | – | – | – | –
29 | Fc1ccc(C2=NN(c3ccccc3)C(c3cccc4ccccc34)C2)cc1 (configuration not stated) | 0.49 | 3.59 | 1.07 | 2.68 | – | – | – | – | –
30 | NC(=S)N1N=C(c2ccc(Cl)cc2)CC1c1ccc2ccccc2c1 (configuration not stated) | 0.26 | 3.87 | – | 3.31 | – | – | – | – | –
31 | Cc1ccc(C2=NN(c3ccccc3)C(c3ccc4ccccc4c3)C2)cc1 (configuration not stated) | 0.13 | 1.13 | 0.06 | 0.39 | 11.5 | 1.56 | – | – | 45.3
